These results are taken from ChEMBL document CHEMBL1137373 (J Med Chem, 2006).

The target in data set [1] is T1, Amyloid-beta precursor protein (Homo sapiens, UniProt P05067). The experiment in a line: Displacement of [125I]IMSB from beta amyloid protein 40. In general terms: In a radioligand displacement assay an active substance lowers the binding of a labelled ligand.
The target in data set [2] is T1, Amyloid-beta precursor protein. The experiment in a line: Displacement of [125I]IMPY from beta amyloid protein 40.
In data set [3] the test system is Mus musculus. The experiment in a line: Biodistribution in muscle of iv dosed ICR mouse after 60 mins. The format is ADME, organism-based, Muscle tissue. The following applies: in vivo, 1 h. A digest of the protocol: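 Male ICR mice (25-30 g, four per time point) injected by tail vein with radioligand (0.74 MBq 125I or 1.85 MBq 18F) in 0.2 mL 10% ethanol-saline. Sacrificed at 2, 30, 60 or 120 min. Blood, organs, muscle and thyroid or bone weighed and counted in a gamma counter. Expressed as % injected dose per gram.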

Data set [4] in a line: Partition coefficient, log P of the compound. It counts as physicochemical. The following applies: octanol/water. A digest of the protocol: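 Radioligand added to octanol/water (600 µL each), vortexed 3 min, centrifuged 2000 rpm 5 min. Aliquots of both layers counted, repartitioned until consistent. Run in triplicate. Log P taken as log of octanol/water cpm ratio.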
The test system of data set [5] is Mus musculus. The experiment in a line: Stability in iv dosed ICR mouse brain after 60 mins. The format is ADME, organism-based. The conditions noted are these: in vivo, 1 h. A digest of the protocol:
(§1)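 Male ICR mice (25-30 g) given 18F radioligand (14.8 MBq/mouse) by tail vein, killed at 2, 30 and 60 min. Blood and whole brain homogenized in 1 mL chilled absolute ethanol, centrifuged 3000 rpm 3 min. Supernatant analysed by radio-TLC (20:1 CH2Cl2-CH3OH and 1:1:0.01 CH2Cl2-CH3OH-triethylamine) for percent parent radioligand.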

Data set [6] relates to Mus musculus. Nature of the data set: Biodistribution in kidney of iv dosed piperine-treated ICR mouse after 2 mins. It counts as ADME, organism-based. The following applies: in vivo. A digest of the protocol: (§2)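 Male ICR mice (25-30 g, four per time point) given radioligand mixed with piperine (2 mg/kg) in 0.2 mL 10% ethanol-saline by tail vein, 1.85 MBq for the 18F tracer. Killed at 2, 30, 60 or 120 min. Blood and organs removed, weighed and gamma-counted. Data given as % injected dose per gram tissue.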

Data set [7] deals with Mus musculus. The experiment in a line: Biodistribution in spleen of iv dosed piperine-treated ICR mouse after 60 mins. The format is ADME, organism-based. The conditions noted are these: in vivo, 1 h. A digest of the protocol:
as §2

For data set [8], the system named is Mus musculus. Nature of the data set: Biodistribution in brain of iv dosed piperine-treated ICR mouse after 2 mins. The format is ADME, organism-based. The conditions noted are these: in vivo. A digest of the protocol:
as §2

In data set [9] the test system is Mus musculus. Nature of the data set: Biodistribution in blood of iv dosed piperine-treated ICR mouse after 60 mins. It counts as ADME, organism-based. The conditions noted are these: in vivo, 1 h. A digest of the protocol:
as §2

In data set [10] the test system is Mus musculus. Nature of the data set: Stability in iv dosed ICR mouse blood after 60 mins. The format is ADME, organism-based. The following applies: in vivo, 1 h. Summed up: as §1
Another data set is filed under the species Rattus norvegicus. Nature of the data set: Increase in bioavailability in rat in presence of piperine at 1 to 2 hrs. It counts as ADME, organism-based. The following applies: in vivo.
The species entered for another data set is Homo sapiens. Nature of the data set: Increase in bioavailability in human in presence of piperine after 45 mins. The format is ADME, organism-based. The conditions noted are these: in vivo, 0.75 h.

T1 sequence (P05067 whole entry): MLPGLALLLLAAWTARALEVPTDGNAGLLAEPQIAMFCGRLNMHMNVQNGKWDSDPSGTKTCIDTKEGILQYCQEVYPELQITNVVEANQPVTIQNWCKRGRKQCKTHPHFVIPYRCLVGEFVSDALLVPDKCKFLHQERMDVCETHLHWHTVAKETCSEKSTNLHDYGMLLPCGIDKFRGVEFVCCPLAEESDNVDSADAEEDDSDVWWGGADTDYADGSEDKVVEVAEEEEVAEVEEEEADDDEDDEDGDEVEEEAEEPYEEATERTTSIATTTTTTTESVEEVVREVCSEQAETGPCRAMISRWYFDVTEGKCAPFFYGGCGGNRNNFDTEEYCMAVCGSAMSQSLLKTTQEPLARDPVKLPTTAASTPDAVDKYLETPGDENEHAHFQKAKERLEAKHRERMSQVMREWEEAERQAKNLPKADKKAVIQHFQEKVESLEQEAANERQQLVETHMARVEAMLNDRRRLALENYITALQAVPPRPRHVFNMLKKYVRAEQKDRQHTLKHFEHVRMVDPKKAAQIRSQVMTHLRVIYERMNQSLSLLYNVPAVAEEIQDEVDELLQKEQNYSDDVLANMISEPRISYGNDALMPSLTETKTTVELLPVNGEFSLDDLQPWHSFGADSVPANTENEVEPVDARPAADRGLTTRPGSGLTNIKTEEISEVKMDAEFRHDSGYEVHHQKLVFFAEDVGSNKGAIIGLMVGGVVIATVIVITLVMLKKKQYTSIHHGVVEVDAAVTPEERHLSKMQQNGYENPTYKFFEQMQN

Turning to `COc1cc(/C=C/C(O)=C/C(=O)/C=C/c2cc(I)c(O)c(OC)c2)ccc1O`, the affinity in data set [1], expressed as Ki, was 9.37 nM.

In the case of `COc1cc(/C=C/C(O)=C/C(C)=O)ccc1OCCF`, in data set [2], affinity was put at a Ki of 958 nM.

Turning to `COc1cc(/C=C/C(C)=O)cc(I)c1O`, the results for the Ki in [1] and in [2] were 20 nM and 36.6 nM, respectively.

Regarding `COc1cc(/C=C/C(O)=C/C(C)=O)ccc1OCCCF`, the Ki in data set [2] was 316 nM.

`COc1cc(/C=C/C(O)=C/C(C)=O)cc([125I])c1O` showed a Drug uptake in the data set with Mus musculus [3] of 0.26 % ID/g. The molecule also showed a logP in data set [4] of 1.35.

In data set [2], `COc1cc(/C=C/C(O)=C/C(C)=O)cc(I)c1O` showed a Ki of 24.9 nM.

On to `COc1cc(/C=C/C(O)=C/C(=O)/C=C/c2ccc(OCCC[18F])c(OC)c2)ccc1O`, for which the Activity entry is “Active” with Mus musculus [5] and “Not Active” in the data set with Mus musculus [10]. Also, the Drug uptake in the data set with Mus musculus [6] was 8.69 % ID/g; in the data set on Mus musculus [7], 41.07 % ID/g; in the data set with Mus musculus [3] it was 0.27 % ID/g; in the data set on Mus musculus [8] it was 0.77 % ID/g; in the data set on Mus musculus [9], 0.82 % ID/g. This molecule displayed a logP in [4] of 1.84.

In [1], `COc1cc(/C=C/C(O)=C/C(=O)/C=C/c2ccc(OCCCF)c(OC)c2)ccc1O` showed a Ki of 0.07 nM.

As to `COc1cc(/C=C/C(C)=O)ccc1OCCCF`, in data set [2], the inhibitory constant (Ki) turned out to be 839 nM.

Turning to `COc1cc(/C=C/C(C)=O)ccc1OCCF`, in data set [2], the affinity, expressed as Ki, was 233 nM.

As to `COc1cc(/C=C/C(O)=C/C(=O)/C=C/c2cc([125I])c(O)c(OC)c2)ccc1O`, the logP in data set [4] came to 0.94.

With `O=C(O)c1cc(/N=N/c2ccc(-c3ccc(/N=N/c4ccc(O)c(C(=O)O)c4)cc3)cc2)ccc1O` [CHRYSAMINE G], the Ki in data set [1] was found to be 0.16 nM.

As to `COc1cc(/C=C/C(=O)CC(=O)/C=C/c2ccc(O)c(OC)c2)ccc1O` [CURCUMIN], the “Bioavailability Increase” value stood at 154% in the data set listed under Rattus norvegicus and 2000% in the data set listed under Homo sapiens.

What is called Ki is the dissociation constant of the complex between target and ligand, obtained from inhibition or displacement. Higher therefore signals lower affinity. Broadly, the logP is a log measure of how a compound divides between an organic and an aqueous phase.
